The results in this text go back to ChEMBL document CHEMBL2046430, “Synthesis, biological evaluation and molecular docking studies of 3-(1,3-diphenyl-1H-pyrazol-4-yl)-N-phenylacrylamide derivatives as inhibitors of HDAC activity” (Bioorg Med Chem, 2012).

One assay deals with HCT-116. The assay can be described thus: Antiproliferative activity against human HCT116 cells after 48 hrs by MTT assay. It is filed as functional, cell-based. The note with it: HCT-116, 48 h. In short, it runs like this:
(§1)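 Cells grown to log phase in RPMI 1640 + 10% FBS, seeded at 2 × 10^4 cells/mL (100 µL/well) and preincubated 24 h at 37 °C, 5% CO2. Compounds added at preset concentrations; MS275 as positive reference. After 48 h exposure, MTT (2.5 mg/mL in PBS) for 4 h, then SDS–isobutanol–HCl solubilization overnight at 37 °C; OD 570 nm. Triplicate wells per concentration, assays repeated ≥3 times; IC50 reported.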
A general note: Tetrazolium assays rely on reduction of a dye to a coloured formazan, in cell work by metabolically active cells.

In the next assay the test system is A549. The assay can be described thus: Antiproliferative activity against human A549 cells after 48 hrs by MTT assay. To be noted: A549, 48 h. It is filed as functional, cell-based. In outline:
as §1

Another assay has as its target Histone deacetylase 2 (Homo sapiens, UniProt Q92769). The assay is described as follows: Inhibition of HDAC2 in human HeLa cell lysate using KI-104 as substrate after 40 mins by fluorescence analysis. It is filed as cell-free.
For a further assay, the target named is Histone deacetylase 1 (Homo sapiens, UniProt Q13547). The assay is described as follows: Inhibition of HDAC1 in human HeLa cell lysate using KI-104 as substrate after 40 mins by fluorescence analysis. It is filed as cell-free.
Assay [1] addresses Histone deacetylase (Homo sapiens) (UniProt Q13547+O15379+Q9UBN7+Q92769+Q9UQL6+Q8WUI4+Q9BY41+Q96DB2+P56524+Q9UKV0+Q969S8). To be noted: HCT-116, 0.1 to 0.8 uM.

The term IC50 denotes the concentration that gives 50% inhibition.

Active and inactive are the calls of the source. No cut-off for these calls is given here.

Chain of Histone deacetylase 2 (Q92769 whole entry): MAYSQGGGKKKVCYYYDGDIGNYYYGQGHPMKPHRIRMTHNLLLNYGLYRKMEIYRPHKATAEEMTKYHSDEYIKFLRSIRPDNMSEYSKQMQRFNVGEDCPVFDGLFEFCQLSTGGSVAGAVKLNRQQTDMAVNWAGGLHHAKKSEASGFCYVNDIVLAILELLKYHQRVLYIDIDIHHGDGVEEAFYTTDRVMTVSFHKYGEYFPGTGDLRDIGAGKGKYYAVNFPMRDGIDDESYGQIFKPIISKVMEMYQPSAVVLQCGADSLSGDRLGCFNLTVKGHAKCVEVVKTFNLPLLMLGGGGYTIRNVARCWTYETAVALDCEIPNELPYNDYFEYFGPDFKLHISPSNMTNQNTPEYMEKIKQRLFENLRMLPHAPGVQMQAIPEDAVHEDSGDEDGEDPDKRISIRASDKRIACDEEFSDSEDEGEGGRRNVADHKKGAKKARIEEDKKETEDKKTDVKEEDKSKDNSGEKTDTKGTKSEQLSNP
Chain of Histone deacetylase 1 (Q13547 whole entry): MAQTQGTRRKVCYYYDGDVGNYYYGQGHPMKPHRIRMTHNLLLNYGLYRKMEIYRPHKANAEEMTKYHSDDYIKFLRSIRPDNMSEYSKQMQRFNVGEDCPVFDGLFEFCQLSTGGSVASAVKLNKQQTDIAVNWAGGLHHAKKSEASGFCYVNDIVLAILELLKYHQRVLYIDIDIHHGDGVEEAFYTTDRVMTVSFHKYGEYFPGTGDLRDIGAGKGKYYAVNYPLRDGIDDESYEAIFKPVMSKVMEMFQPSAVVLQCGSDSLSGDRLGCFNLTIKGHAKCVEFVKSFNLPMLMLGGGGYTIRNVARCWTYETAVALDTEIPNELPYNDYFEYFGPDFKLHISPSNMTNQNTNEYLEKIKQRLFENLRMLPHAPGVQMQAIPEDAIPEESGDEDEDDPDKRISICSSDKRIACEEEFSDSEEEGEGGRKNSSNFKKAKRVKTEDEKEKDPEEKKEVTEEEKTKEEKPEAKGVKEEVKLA

Consider `O=C(/C=C\c1cn(-c2ccccc2)nc1-c1ccc(Br)cc1)Nc1ccccc1`, for which the IC50 is 10.7 µM with HCT-116, > 20 µM in the assay on A549, 6.52 µM against Histone deacetylase 2 and 3.43 µM against Histone deacetylase 1.
The like results for `O=C(/C=C\c1cn(-c2ccccc2)nc1-c1ccc(Br)cc1)Nc1ccc(Br)cc1` were, in that order, 8.16 µM, 12.2 µM, 4.87 µM and 2.83 µM.
As for `Nc1ccccc1NC(=O)c1ccc(CNC(=O)OCc2cccnc2)cc1` [ENTINOSTAT], the IC50 in the assay with HCT-116 and in the assay with A549 was < 0.1 µM throughout.
As to `COc1ccc(NC(=O)/C=C\c2cn(-c3ccccc3)nc2-c2ccc(Br)cc2)cc1`, the concentration for half-maximal inhibition (IC50) in the assay on HCT-116 was 9.69 µM; with A549, > 20 µM; at Histone deacetylase 2 it was 5.35 µM; on Histone deacetylase 1, 3.31 µM.
The like results for `Cc1ccc(-c2nn(-c3ccccc3)cc2/C=C\C(=O)Nc2ccc(Cl)cc2)cc1` were, in that order, 7.65 µM, 15.4 µM, 5.86 µM and 3.65 µM.
Regarding `O=C(/C=C\c1cn(-c2ccccc2)nc1-c1ccc([N+](=O)[O-])cc1)Nc1ccc(Cl)cc1`, the IC50 with HCT-116 was 0.64 µM; with A549, 3.72 µM; on Histone deacetylase 2, 0.57 µM; on Histone deacetylase 1, 0.46 µM.
The like results for `COc1ccc(-c2nn(-c3ccccc3)cc2/C=C\C(=O)Nc2ccc(Cl)cc2)cc1` were, in that order, 1.56 µM, 8.04 µM, 2.36 µM and 1.09 µM.
The like results for `COc1ccc(-c2nn(-c3ccccc3)cc2/C=C\C(=O)Nc2ccc(Br)cc2)cc1` were, in that order, 1.53 µM, 7.47 µM, 2.17 µM and 1.05 µM.
For `O=C(/C=C\c1cn(-c2ccccc2)nc1-c1ccc([N+](=O)[O-])cc1)Nc1ccccc1`, in that order: 0.85 µM, 5.18 µM, 1.15 µM and 0.92 µM.
Turning to `Cc1ccc(-c2nn(-c3ccccc3)cc2/C=C\C(=O)Nc2ccc(Br)cc2)cc1`, the half-inhibitory concentration (IC50) in the assay with HCT-116 came to 7.16 µM; in the assay with A549, 11.8 µM; against Histone deacetylase 2, 5.02 µM; at Histone deacetylase 1, 3.33 µM.
For `COc1ccc(-c2nn(-c3ccccc3)cc2/C=C\C(=O)Nc2ccccc2)cc1`, in that order: 2.09 µM, 9.85 µM, 2.67 µM and 1.76 µM.
The like results for `COc1ccc(NC(=O)/C=C\c2cn(-c3ccccc3)nc2-c2ccc(C)cc2)cc1` were, in that order, 9.81 µM, > 20 µM, 6.45 µM and 4.05 µM.
For `O=C(/C=C\c1cn(-c2ccccc2)nc1-c1ccc(Br)cc1)Nc1ccc(Cl)cc1`, in that order: 8.37 µM, 15.8 µM, 4.99 µM and 2.98 µM.
Turning to `COc1ccc(NC(=O)/C=C\c2cn(-c3ccccc3)nc2-c2ccc(OC)cc2)cc1`, the half-inhibitory concentration (IC50) was 2.12 µM in the assay on HCT-116, 8.59 µM with A549, 3.02 µM at Histone deacetylase 2 and 1.73 µM against Histone deacetylase 1.
For `Cc1ccc(-c2nn(-c3ccccc3)cc2/C=C\C(=O)Nc2ccccc2)cc1`, in that order: 10.4 µM, 16.1 µM, 8.75 µM and 4.06 µM.
For `COc1ccc(NC(=O)/C=C\c2cn(-c3ccccc3)nc2-c2ccc([N+](=O)[O-])cc2)cc1`, in that order: 1.08 µM, 5.17 µM, 1.15 µM and 1.02 µM.
Turning to `O=C(/C=C\c1cn(-c2ccccc2)nc1-c1ccc([N+](=O)[O-])cc1)Nc1ccc(Br)cc1`, the 50% inhibitory concentration (IC50) worked out at 0.62 µM in the assay on HCT-116, 3.71 µM in the assay on A549, 0.55 µM against Histone deacetylase 2 and 0.42 µM on Histone deacetylase 1. Further, in assay [1], the inhibition entry is “inactive”.
